# Shown are actives, neighbours in structure and some others; about 1.3% of the full set was active somewhere.
# Tb hexokinase – Trypanosoma brucei hexokinase 1 inhibitors, primary screen, biochemical, G6PDH-coupled NADH absorbance, MLSCN library; hexokinase 1 [Trypanosoma brucei]; recombinant TbHK1, G6PDH-coupled NADH A340; inhibition, % at 10 µM; 220,000 tested, 0.11% active; AID 1430, 2008;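 active = inhibition of 50% or more in the single-dose primary screen; inactive = inhibition below 50%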
# HKDC1 inh – HKDC1 hexokinase inhibitors, primary screen, biochemical, fluorescence, uHTS; recombinant HKDC1, G6PDH/diaphorase resazurin coupled fluorescence; inhibition, % at 20 µM; 340,000 tested, 0.16% active; AID 493160, 2011;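 active = inhibition above about 35% when tested at 20 µM, limit read from the data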;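 note: plate controls were DMSO wells with enzyme for no effect and DMSO wells lacking enzyme for full effect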
#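 Assay system – recombinant HKDC1 (HK5) hexokinase enzyme, produced in-house · Input – HKDC1 at 5 µg/mL · Reagent – glucose plus 1 mM ATP as hexokinase substrates · Timing – 90 min reaction incubation at room temperature, dark · Measured by – G6PDH/diaphorase-coupled fluorescence, 1 mM NADP, 100 µM resazurin, 525/613 nm · Benchmarks – DMSO-enzyme wells negative, buffer-substituted wells positive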
# G6PDH CS – L. mesenteroides G6PDH inhibitors, counter-screen for G6PDH-coupled screening assays, biochemical, Leuconostoc mesenteroides enzyme. glucose-6-phosphate dehydrogenase [Leuconostoc mesenteroides]. Purified L. mesenteroides G6PDH, diaphorase/resazurin coupled fluorescence, 45 min. inhibition, % at 5 µM. 200,000 tested, 0.12% active. AID 1020, 2008; in the data active = inhibition above about 50%
# Diaph inh CS – diaphorase inhibitors and chemical oxidizers, primary screen, counter-screen for diaphorase-coupled primary assays, biochemical, uHTS, resorufin fluorescence; AID 1217, 2008; diaphorase resazurin-to-resorufin fluorescence, NADH, 16 min; bacterial (C. kluyveri) enzyme, not human; inhibition, % at 20 µM; 190,000 tested, 0.69% active;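 active = primary screen inhibition at 20 µM above a set limit, cut at about 50% in these data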;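 note: plate controls were DMSO with full reaction for no effect and wells lacking NADH for full effect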
#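 System: Bacterial diaphorase enzyme (C. kluyveri) | Incubation: 16-min room-temperature incubation before reading | Benchmarks: No-NADH positive control and DMSO neutral control | Measured by: Resorufin fluorescence 544/590 nm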
# PfG6PD inh – PfG6PD enzyme inhibitors, primary screen, biochemical, fluorescence intensity, uHTS; glucose-6-phosphate dehydrogenase-6-phosphogluconolactonase (Plasmodium falciparum 3D7); PfGluPho enzyme, NADPH resazurin-diaphorase fluorescence; inhibition, % at 20 µM; 350,000 tested, 0.78% active; AID 504690, 2011;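 active = inhibition reaching at least a set limit at 20 µM in the primary screen, cut at about 59% in these data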;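 note: 0% = DMSO wells with substrate and 100% = DMSO wells lacking glucose-6-phosphate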
# PfG6PD confirm – PfG6PD inhibitors, hit retest, confirmation, biochemical, fluorescence intensity, single concentration. shares compounds with PfG6PD inh. recombinant PfGluPho, NADPH-diaphorase-resazurin fluorescence. inhibition, % at 20 µM. 2,400 tested, 34% active;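 active = inhibition of at least 50% at 20 µM in any single replicate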;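 note: 0% = DMSO with substrate and 100% = DMSO lacking glucose-6-phosphate substrate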
# Diaph ctr 10uM – diaphorase inhibitors and chemical oxidizers, confirmation, counter-screen for P. falciparum G6PD inhibitor project, biochemical, fluorescence intensity, 10 µM NADPH | inhibition, % at 20 µM | shares compounds with PfG6PD inh | 820 tested, 39% active | diaphorase-coupled resazurin reduction, NADPH 10 uM;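 active = average inhibition reaching 50% or more with the compound at 20 µM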;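 note: resorufin red fluorescence formed as diaphorase reduces resazurin using NADPH; 0% = DMSO with enzyme and 100% = DMSO without enzyme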
# Diaph ctr 30uM – diaphorase inhibitors and chemical oxidizers, confirmation, counter-screen for P. falciparum G6PD inhibitor project, biochemical, fluorescence intensity, 30 µM NADPH; Diaphorase/resazurin coupled assay, resorufin fluorescence; shares compounds with PfG6PD inh; inhibition, % at 20 µM; AID 504863, 2011; 820 tested, 29% active;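 active = inhibition averaging 50% or more, tested at 20 µM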;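 note: 0% = DMSO with enzyme and 100% = DMSO wells lacking diaphorase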
# An asterisk follows results filed as active; . = no result shown.
SMILES,Tb hexokinase,HKDC1 inh,G6PDH CS,Diaph inh CS,PfG6PD inh,PfG6PD confirm,Diaph ctr 10uM,Diaph ctr 30uM
Cc1ccc2c(c1)C(=O)C(=O)N2CC1COc2ccccc2O1 (centres undefined),.,25,.,.,42,.,.,.
O=C(c1ccc(N2CCN(C(=O)c3ccccc3)CC2)cc1)c1cccc(F)c1,.,-6,.,.,-1,.,.,.
O=[N+]([O-])c1ccc(Oc2cccc3cccnc23)c([N+](=O)[O-])c1,-8,18,-1,20,119*,95*,85*,75*
CC(=Nc1ccc(O)cc1)c1sc2ccccc2c1O,-1,2,-22,23,18,.,.,.
COc1ccc(-n2c(NN)nc3sc4c(c3c2=O)CCCC4)cc1,-8,-1,4,11,92*,29,.,.
O=C(c1ccccc1)c1ccc(C(=O)N2CCN(c3ccc(O)cc3)CC2)cc1,.,-1,.,.,61*,7,.,.
COc1ccc(CSCC(=O)N/N=C/c2ccccc2OCc2ccccc2)cc1,5,-2,0,12,89*,20,.,.
CCC(O)(C#CCN1CCCCC1)CC,5,8,8,0,-13,.,.,.
Cc1ccc(S(=O)(=O)N2CCN(C(=O)CN3CCN(c4ccc(O)cc4)CC3)CC2)cc1,.,2,.,.,64*,25,.,.
CC(C)CN1C=C2C(=O)C(C)(OC(=O)CCc3ccccc3)C(=O)C=C2C=C1c1ccc(C#N)cc1 (centres undefined),-34,21,.,.,58,.,.,.
CC(NS(=O)(=O)c1ccc([N+](=O)[O-])cc1)C(c1cccs1)N1CCOCC1 (centres undefined),-8,6,7,5,-16,.,.,.
CCOC(=O)c1cnc2ccc(C)cc2c1Sc1ccccc1C(=O)OC,-15,5,1,23,104*,48*,44,39
CC1=C(C)C(=O)N(c2ccccn2)C1=O,2,-8,10,1,3,.,.,.
Fc1ccc(C[n+]2csc3ccccc32)cc1,2,-3,-4,19,64*,31,.,.
Nc1ccc(CNC(=O)OCC2c3ccccc3-c3ccccc32)cc1,.,1,.,.,117*,74*,65*,56*
CCOC(=O)c1[nH]cc(-c2ccccc2)c1N1CCOCC1,-1,-8,8,13,73*,25,.,.
C=CCc1cccc(C=Nc2cc(Br)ccc2O)c1O,-3,-10,23,36,2,.,.,.
c1ccc(-c2nnc3sc(-c4csc5c4CCCC5)nn23)cc1,3,2,-26,3,73*,3,.,.
O=C(CSc1nnc(-c2cnccn2)n1Cc1ccco1)c1ccc2ccccc2c1,-13,4,9,28,13,.,.,.
CC(CNc1ccccc1O)C(=O)O (centres undefined),22,8,42,39,94*,70*,-4,1
Cc1ccc(S(=O)(=O)N(CC(=O)N/N=C/c2ccco2)Cc2ccccc2)cc1,-7,-5,4,20,12,.,.,.
O=C(O)c1ccc(S(=O)(=O)c2ccc3c(c2)C(=O)N(c2ccc(O)cc2)C3=O)cc1,-6,-10,.,.,-5,.,.,.
Oc1ccc(N2CCN(Cc3ccc(OCCCN4CCCCC4)cc3)CC2)cc1,-6,12,10,-10,75*,18,.,.
Cc1nc(SCC#N)c2c(C)c(C)sc2n1,2,1,-3,12,10,.,.,.
O=C(Nc1ccncc1)c1cc2ccccc2cc1O,.,22,.,.,68*,43,.,.
SMILES,Tb hexokinase,HKDC1 inh,G6PDH CS,Diaph inh CS,PfG6PD inh,PfG6PD confirm,Diaph ctr 10uM,Diaph ctr 30uM
CC(=O)Nc1ccc(NC(=O)c2ccccc2Sc2ccc([N+](=O)[O-])cc2Cl)cc1,2,-6,-14,15,48,15,.,.
O=C(CSc1ccc(Cl)cc1)N/N=C/c1ccc([N+](=O)[O-])o1,.,10,.,.,110*,82*,81*,66*
CCCCNc1c(-c2ccc(OC)c(SC3CCCCC3)c2)nc2ccc(Cl)cn12,.,8,.,.,24,.,.,.
Cc1noc(C(=O)Nc2sc3c(c2C#N)CCC3)c1Cl,-11,-1,7,24,83*,52*,22,15
CCc1cc[n+](C2=C([O-])c3ccccc3C(=O)/C2=N\S(=O)(=O)c2cccs2)cc1,-1,26,51*,21,95*,72*,66*,75*
Cc1ccc(-n2c(N)c(C(N)=O)sc2=S)cc1,-20,-8,6,0,69*,31,.,.
CCCC(=O)OCCNc1cc(Sc2nc3ccccc3[nH]2)c2nonc2c1[N+](=O)[O-],-9,6,3,39,65*,39,.,.
COc1ccc(O)c(/C=N/n2c(-c3ccco3)csc2=Nc2cccnc2)c1,0,-8,-21,15,16,.,.,.
COc1ccc(NC(=O)CN(C)C2CCS(=O)(=O)C2)cc1 (centres undefined),.,-6,.,.,-12,.,.,.
CCn1c(C(=O)N2CCC(C(=O)NCc3ccc4c(c3)OCO4)CC2)cc2sccc21,-8,-2,-28,21,28,.,.,.
COc1cc(-c2cc(=O)c3c(O)c(OC)c(OC)c(O)c3o2)ccc1O,-14,4,20,66*,88*,82*,46,25
COCCNC(=O)CSc1ccccc1C(=O)NCC1CCCCC1,-1,-11,3,1,4,.,.,.
O=[N+]([O-])c1ccc(N/N=C/c2cccnc2)cc1,.,-1,.,.,31,.,.,.
FC(F)Sc1nc(-c2ccccc2)c(-c2ccccc2)n1C(F)F,4,-4,0,21,-21,.,.,.
CCCN(CCC)C(=O)NC1CC(=O)N(c2ccc(OC)cc2)C1 (centres undefined),-3,-15,-8,2,-19,.,.,.
COC(=O)c1cc(CSc2nc3ccc(C)cc3[nH]2)oc1C,3,-1,-2,32,61*,17,.,.
CCCN(C(=O)CCc1ccc(OC)cc1)c1c(N)n(Cc2ccccc2)c(=O)[nH]c1=O,.,-4,.,.,-3,.,.,.
Cc1onc(-c2ccccc2)c1C(=O)N(Cc1ccco1)Cc1cccs1,9,0,-4,-2,83*,39,.,.
O=C(Nc1ccccc1)Nc1sccc1-c1nc2ccccc2s1,-22,-1,.,.,84*,3,.,.
